Test results taken from ChEMBL document CHEMBL1772996, “Bioactive constituents from the roots of Panax japonicus var. major and development of a LC-MS/MS method for distinguishing between natural and artifactual compounds” (J Nat Prod, 2011).
Calls of active or inactive are those of the source. The calls are words filed in the database; no cut-off is given here.

How the values were obtained:
HCT-8 = assay: Cytotoxicity against human HCT8 cells assessed as growth inhibition after 3 days by sulforhodamine B assay; format: functional, cell-based
Neutrophil [1] = assay: Inhibition of superoxide anion generation in human neutrophils in response to fMLP/CB
Neutrophil [2] = assay: Inhibition of fMLP/CB-activated human neutrophil degranulation assessed as inhibition of elastase release using MeO-Suc-Ala-Ala-Pro-Val-p-nitroanilide as a substrate after 5 mins; format: functional, cell-based
Outline: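 Neutrophils from dextran sedimentation, Ficoll Hypaque centrifugation and hypotonic erythrocyte lysis (>98% viable by trypan blue), held in Ca2+-free HBSS pH 7.4 at 4 °C; 5×10^5/mL cells with 100 μM substrate equilibrated 37 °C 2 min, compound 5 min, then 100 nM FMLP plus 0.5 μg/mL CB; A405 monitored continuously; expressed as % of initial rate in drug-free activated control; mean ± S.E.M., n = 3–4; top concentration 30 μM.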

A549 = assay: Cytotoxicity against human A549 cells assessed as growth inhibition after 3 days by sulforhodamine B assay; format: functional, cell-based
DU-145 = assay: Cytotoxicity against human DU145 cells assessed as growth inhibition after 3 days by sulforhodamine B assay; format: functional
KB = assay: Cytotoxicity against human KB cells assessed as growth inhibition after 3 days by sulforhodamine B assay; format: functional
Neutrophil [3] = assay: Inhibition of fMLP/CB-stimulated superoxide anion generation in human neutrophils; format: functional, cell-based
Outline: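 Isolated human neutrophils (dextran sedimentation, Ficoll Hypaque, hypotonic lysis; >98% viable) with 0.5 mg/mL ferricytochrome c and 1 mM Ca2+, 37 °C 2 min, compound 5 min; CB 1 μg/mL 3 min, then 100 nM FMLP 10 min; SOD-inhibitable cytochrome c reduction followed continuously at 550 nm with stirring; mean ± S.E.M., n = 3–4; top concentration 30 μM.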

[4] = Inhibition of yeast alpha-glucosidase assessed as p-nitrophenol release after 20 mins by microplate spectrophotometer; set-up: species or system Saccharomyces cerevisiae

Row | Structure (SMILES) | IC50 (Neutrophil [1]) | IC50 (Neutrophil [2]) | IC50 (Neutrophil [3]) | IC50 [4] | growth inhibition (GI) (HCT-8) | growth inhibition (GI) (A549) | growth inhibition (GI) (DU-145) | growth inhibition (GI) (KB)
1 | COC(=O)[C@H]1O[C@@H](O[C@H]2CC[C@]3(C)[C@H]4CC=C5[C@@H]6CC(C)(C)CC[C@]6(C(=O)O[C@@H]6O[C@H](CO)[C@@H](O)[C@H](O)[C@H]6O)CC[C@@]5(C)[C@]4(C)CC[C@H]3C2(C)C)[C@H](O)[C@@H](O)[C@@H]1O | 13.6 µM | 1.97 µM |  |  | inactive | inactive | inactive | inactive
2 | CCCCOC(=O)[C@H]1O[C@@H](O[C@H]2CC[C@]3(C)[C@H]4CC=C5[C@@H]6CC(C)(C)CC[C@]6(C(=O)O[C@@H]6O[C@H](CO)[C@@H](O)[C@H](O)[C@H]6O)CC[C@@]5(C)[C@]4(C)CC[C@H]3C2(C)C)[C@H](O)[C@@H](O)[C@@H]1O |  | 7.28 µM | 3.73 µM |  | inactive | inactive | inactive | inactive
3 | C[C@H]1O[C@H](O[C@H]2[C@H](O)[C@@H](O)[C@@H](O[C@H]3[C@H](O)[C@@H](O)C(O)O[C@@H]3CO)O[C@@H]2CO)[C@H](O)[C@@H](O)[C@@H]1N[C@H]1C=C(CO)[C@@H](O)[C@H](O)[C@H]1O (some centres undefined) [ACARBOSE] |  |  |  | 678 µM |  |  |  | 
4 | CC1(C)CC[C@]2(C(=O)O[C@@H]3O[C@H](CO)[C@@H](O)[C@H](O)[C@H]3O)CC[C@]3(C)C(=CC[C@@H]4[C@@]5(C)CC[C@H](O[C@@H]6O[C@H](C(=O)O)[C@@H](O)[C@H](O)[C@H]6O)C(C)(C)[C@@H]5CC[C@]43C)[C@@H]2C1 [CHIKUSETSUSAPONIN IVA] |  | 4.76 µM | 2.88 µM |  | inactive | inactive | inactive | inactive
5 | COC(=O)[C@H]1O[C@@H](O[C@H]2CC[C@]3(C)[C@H]4CC=C5[C@@H]6CC(C)(C)CC[C@]6(C(=O)O[C@@H]6O[C@H](CO)[C@@H](O)[C@H](O)[C@H]6O)CC[C@@]5(C)[C@]4(C)CC[C@H]3C2(C)C)[C@H](O[C@H]2OC[C@@H](O)[C@H](O)[C@H]2O)[C@@H](O)[C@@H]1O [PSEUDOGINSENOSIDE RT1 METHYL ESTER] |  | 7.75 µM | 5.26 µM |  | inactive | inactive | inactive | inactive
6 | CC1(C)CC[C@]2(C(=O)O[C@@H]3O[C@H](CO)[C@@H](O)[C@H](O)[C@H]3O)CC[C@]3(C)C(=CC[C@@H]4[C@@]5(C)CC[C@H](O[C@@H]6O[C@H](C(=O)O)[C@@H](O)[C@H](O)[C@H]6O[C@H]6OC[C@@H](O)[C@H](O)[C@H]6O)C(C)(C)[C@@H]5CC[C@]43C)[C@@H]2C1 [PSEUDOGINSENOSIDE RT1] |  | 44.5 µM | 19.4 µM |  | inactive | inactive | inactive | inactive

Now from value to compound, other results behind:

Row | IC50 (Neutrophil [1]) | IC50 (Neutrophil [2]) | IC50 (Neutrophil [3]) | IC50 [4] | Structure (SMILES) | growth inhibition (GI) (HCT-8) | growth inhibition (GI) (A549) | growth inhibition (GI) (DU-145) | growth inhibition (GI) (KB)
7 |  | 1.87 µM | 1.56 µM |  | CC1(C)CC[C@]2(C(=O)O[C@@H]3O[C@H](CO)[C@@H](O)[C@H](O)[C@H]3O)CC[C@]3(C)C(=CC[C@@H]4[C@@]5(C)CC[C@H](O[C@@H]6O[C@H](C(=O)O[C@@H]7O[C@H](CO)[C@@H](O)[C@H](O)[C@H]7O)[C@@H](O[C@@H]7O[C@@H](CO)[C@H](O)[C@H]7O)[C@H](O)[C@H]6O)C(C)(C)[C@@H]5CC[C@]43C)[C@@H]2C1 | inactive | inactive | inactive | inactive
8 |  | 0.75 µM | 1.37 µM |  | CC1(C)CC[C@]2(C(=O)O)CC[C@]3(C)C(=CC[C@@H]4[C@@]5(C)CC[C@H](O)C(C)(C)[C@@H]5CC[C@]43C)[C@@H]2C1 [OLEANOLIC_ACID] | inactive | inactive | inactive | inactive
9 |  | 1.36 µM | 2.24 µM |  | CCCCOC(=O)[C@H]1O[C@@H](O[C@H]2CC[C@]3(C)[C@H]4CC=C5[C@@H]6CC(C)(C)CC[C@]6(C(=O)O[C@@H]6O[C@H](CO)[C@@H](O)[C@H](O)[C@H]6O)CC[C@@]5(C)[C@]4(C)CC[C@H]3C2(C)C)[C@H](O)[C@@H](O)[C@@H]1O[C@@H]1O[C@@H](CO)[C@H](O)[C@H]1O [TAIBAIENOSIDE I] | inactive | inactive | inactive | inactive
